Experimental data reported in ChEMBL document CHEMBL4196175, “First SAR Study for Overriding NRAS Mutant Driven Acute Myeloid Leukemia” (J Med Chem, 2018).
Activity calls are given as the source filed them. The calls are words filed in the database; no cut-off is given here.

Tests used:
BaF3 [1] = assay: Antileukemic activity against mouse BA/F3 cells harboring NRAS-G12D mutant allografted in immunodeficient mouse assessed as median survival time at 25 mg/kg/day, po qd administered on day 6 post implantation (reference value: 23 days); type: functional
[2] = molecular target: Tyrosine-protein kinase JAK2 (Homo sapiens) (UniProt O60674); assay: Inhibition of human JAK2 at 1 uM relative to control
Tyrosine-protein kinase JAK2 (Homo sapiens), sequence (O60674 whole entry): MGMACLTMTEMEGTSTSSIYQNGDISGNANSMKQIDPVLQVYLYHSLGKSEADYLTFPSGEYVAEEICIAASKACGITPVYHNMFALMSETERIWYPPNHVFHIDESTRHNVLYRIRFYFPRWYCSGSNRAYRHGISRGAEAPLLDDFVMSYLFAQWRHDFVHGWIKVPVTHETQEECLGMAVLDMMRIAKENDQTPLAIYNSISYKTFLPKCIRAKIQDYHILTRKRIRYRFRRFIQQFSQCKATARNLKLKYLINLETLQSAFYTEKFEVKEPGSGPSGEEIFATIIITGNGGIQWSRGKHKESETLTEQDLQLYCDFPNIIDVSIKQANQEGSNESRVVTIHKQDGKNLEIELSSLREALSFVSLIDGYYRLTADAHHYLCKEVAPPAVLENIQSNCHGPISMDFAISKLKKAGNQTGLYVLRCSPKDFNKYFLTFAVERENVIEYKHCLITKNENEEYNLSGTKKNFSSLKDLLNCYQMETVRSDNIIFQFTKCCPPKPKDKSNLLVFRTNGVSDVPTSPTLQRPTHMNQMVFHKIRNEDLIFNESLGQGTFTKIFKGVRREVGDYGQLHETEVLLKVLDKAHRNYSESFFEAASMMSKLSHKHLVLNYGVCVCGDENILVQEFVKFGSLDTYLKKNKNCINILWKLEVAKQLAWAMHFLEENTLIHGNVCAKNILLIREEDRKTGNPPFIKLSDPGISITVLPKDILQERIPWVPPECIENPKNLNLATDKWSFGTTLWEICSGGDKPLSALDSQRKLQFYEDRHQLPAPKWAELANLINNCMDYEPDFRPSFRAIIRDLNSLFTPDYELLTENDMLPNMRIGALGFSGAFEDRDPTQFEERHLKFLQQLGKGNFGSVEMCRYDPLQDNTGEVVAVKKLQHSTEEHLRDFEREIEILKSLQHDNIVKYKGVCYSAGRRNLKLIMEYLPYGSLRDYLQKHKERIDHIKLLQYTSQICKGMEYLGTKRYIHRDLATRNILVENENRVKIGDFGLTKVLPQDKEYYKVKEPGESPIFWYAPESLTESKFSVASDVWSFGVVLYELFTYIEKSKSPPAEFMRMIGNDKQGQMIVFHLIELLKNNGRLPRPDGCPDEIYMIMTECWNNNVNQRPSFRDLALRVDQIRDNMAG

[3] = molecular target: Mitogen-activated protein kinase 11 (Homo sapiens) (UniProt Q15759); assay: Inhibition of human P38beta at 1 uM relative to control
Mitogen-activated protein kinase 11 (Homo sapiens), sequence (Q15759 whole entry): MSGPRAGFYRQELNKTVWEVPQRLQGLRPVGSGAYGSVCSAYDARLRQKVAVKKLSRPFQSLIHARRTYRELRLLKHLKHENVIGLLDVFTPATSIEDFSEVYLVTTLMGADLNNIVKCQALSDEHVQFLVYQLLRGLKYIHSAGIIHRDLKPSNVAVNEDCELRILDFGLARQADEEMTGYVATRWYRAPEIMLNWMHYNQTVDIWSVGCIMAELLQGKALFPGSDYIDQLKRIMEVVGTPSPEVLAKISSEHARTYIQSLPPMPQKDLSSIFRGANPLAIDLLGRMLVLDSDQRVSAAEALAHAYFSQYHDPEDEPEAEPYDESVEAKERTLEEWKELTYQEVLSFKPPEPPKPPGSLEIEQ

BaF3 [4] = assay: Induction of apoptosis in mouse BA/F3 cells expressing NRAS-G12D mutant assessed as increase in cleaved caspase-3 levels at 5 uM after 24 hrs by Western blot analysis; type: functional, cell-based
Outline: (§1)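 Cells treated 24 h with indicated concentrations (1 µM; 5 µM also used in Ba/F3-NRAS-G12D); cleaved PARP, cleaved caspase 3, bcl-2 and MCL1 detected by western blot with actin as loading control.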

Activated CDC42 kinase 1 = Activated CDC42 kinase 1 (Homo sapiens, UniProt Q07912); conditions: 1 uM
Activated CDC42 kinase 1, sequence (Q07912 whole entry, looked up): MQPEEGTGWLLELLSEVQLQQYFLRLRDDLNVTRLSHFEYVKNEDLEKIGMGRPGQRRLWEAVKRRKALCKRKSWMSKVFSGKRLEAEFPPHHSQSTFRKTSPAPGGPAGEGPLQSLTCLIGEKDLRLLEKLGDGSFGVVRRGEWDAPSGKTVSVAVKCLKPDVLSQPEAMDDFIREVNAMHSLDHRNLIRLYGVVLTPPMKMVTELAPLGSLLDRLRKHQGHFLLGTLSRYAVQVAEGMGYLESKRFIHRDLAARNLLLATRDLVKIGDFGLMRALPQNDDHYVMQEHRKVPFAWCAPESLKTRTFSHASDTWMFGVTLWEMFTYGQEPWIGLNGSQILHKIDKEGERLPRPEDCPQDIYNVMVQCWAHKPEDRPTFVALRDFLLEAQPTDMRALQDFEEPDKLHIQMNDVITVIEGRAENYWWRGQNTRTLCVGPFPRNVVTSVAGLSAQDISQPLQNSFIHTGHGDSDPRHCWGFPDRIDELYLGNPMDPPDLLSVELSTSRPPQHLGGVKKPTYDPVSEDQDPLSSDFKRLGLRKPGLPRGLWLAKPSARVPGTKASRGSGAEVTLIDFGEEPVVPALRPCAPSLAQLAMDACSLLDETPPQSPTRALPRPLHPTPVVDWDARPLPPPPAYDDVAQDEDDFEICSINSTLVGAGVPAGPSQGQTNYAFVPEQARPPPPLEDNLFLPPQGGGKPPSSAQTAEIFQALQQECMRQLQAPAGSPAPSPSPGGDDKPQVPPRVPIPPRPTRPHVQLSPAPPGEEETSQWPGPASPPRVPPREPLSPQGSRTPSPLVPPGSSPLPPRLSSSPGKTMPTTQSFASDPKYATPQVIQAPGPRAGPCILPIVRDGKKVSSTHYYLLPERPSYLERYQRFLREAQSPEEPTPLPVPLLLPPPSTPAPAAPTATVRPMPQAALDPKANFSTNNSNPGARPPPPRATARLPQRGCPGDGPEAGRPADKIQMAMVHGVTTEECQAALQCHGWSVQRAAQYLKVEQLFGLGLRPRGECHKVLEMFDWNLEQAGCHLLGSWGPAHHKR

[5] = molecular target: Macrophage colony-stimulating factor 1 receptor (Homo sapiens) (UniProt P07333); assay: Inhibition of human FMS at 1 uM relative to control
Macrophage colony-stimulating factor 1 receptor (Homo sapiens), sequence (P07333 whole entry): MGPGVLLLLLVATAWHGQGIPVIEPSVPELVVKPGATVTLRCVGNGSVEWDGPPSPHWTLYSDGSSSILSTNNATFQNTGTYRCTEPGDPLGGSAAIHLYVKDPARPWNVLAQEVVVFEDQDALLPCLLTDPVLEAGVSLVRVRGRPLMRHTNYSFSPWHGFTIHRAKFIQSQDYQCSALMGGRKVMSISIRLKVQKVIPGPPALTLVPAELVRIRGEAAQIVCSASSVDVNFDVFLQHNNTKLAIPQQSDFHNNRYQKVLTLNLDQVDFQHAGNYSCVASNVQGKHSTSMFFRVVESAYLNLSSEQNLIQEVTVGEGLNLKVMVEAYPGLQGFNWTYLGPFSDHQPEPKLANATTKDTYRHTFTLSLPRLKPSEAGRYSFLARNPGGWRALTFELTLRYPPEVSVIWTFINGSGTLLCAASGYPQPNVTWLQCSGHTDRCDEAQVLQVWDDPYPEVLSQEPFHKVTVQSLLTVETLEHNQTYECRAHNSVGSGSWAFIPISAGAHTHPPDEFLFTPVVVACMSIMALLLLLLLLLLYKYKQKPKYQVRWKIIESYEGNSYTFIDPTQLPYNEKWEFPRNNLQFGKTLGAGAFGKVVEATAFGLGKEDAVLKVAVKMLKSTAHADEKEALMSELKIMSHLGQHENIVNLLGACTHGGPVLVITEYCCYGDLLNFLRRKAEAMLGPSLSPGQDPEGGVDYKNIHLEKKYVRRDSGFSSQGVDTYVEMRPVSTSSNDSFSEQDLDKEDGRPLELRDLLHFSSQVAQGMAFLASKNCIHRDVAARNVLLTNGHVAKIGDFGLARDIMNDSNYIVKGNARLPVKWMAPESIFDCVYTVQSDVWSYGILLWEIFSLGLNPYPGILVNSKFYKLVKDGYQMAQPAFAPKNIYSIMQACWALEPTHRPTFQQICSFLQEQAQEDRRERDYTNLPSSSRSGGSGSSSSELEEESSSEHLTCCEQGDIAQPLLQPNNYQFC

OCI-AML-3 = assay: Antileukemic activity against human OCI-AML3 cells harboring NRAS-Q61L mutant xenografted in immunodeficient po dosed mouse administered qd on day 21 post implantation measured on day 20 post dose; type: functional, organism-based
[6] = molecular target: Epithelial discoidin domain-containing receptor 1 (Homo sapiens) (UniProt Q08345); assay: Inhibition of human DDR1 at 1 uM relative to control
Epithelial discoidin domain-containing receptor 1 (Homo sapiens), sequence (Q08345 whole entry, the tested form may be a part): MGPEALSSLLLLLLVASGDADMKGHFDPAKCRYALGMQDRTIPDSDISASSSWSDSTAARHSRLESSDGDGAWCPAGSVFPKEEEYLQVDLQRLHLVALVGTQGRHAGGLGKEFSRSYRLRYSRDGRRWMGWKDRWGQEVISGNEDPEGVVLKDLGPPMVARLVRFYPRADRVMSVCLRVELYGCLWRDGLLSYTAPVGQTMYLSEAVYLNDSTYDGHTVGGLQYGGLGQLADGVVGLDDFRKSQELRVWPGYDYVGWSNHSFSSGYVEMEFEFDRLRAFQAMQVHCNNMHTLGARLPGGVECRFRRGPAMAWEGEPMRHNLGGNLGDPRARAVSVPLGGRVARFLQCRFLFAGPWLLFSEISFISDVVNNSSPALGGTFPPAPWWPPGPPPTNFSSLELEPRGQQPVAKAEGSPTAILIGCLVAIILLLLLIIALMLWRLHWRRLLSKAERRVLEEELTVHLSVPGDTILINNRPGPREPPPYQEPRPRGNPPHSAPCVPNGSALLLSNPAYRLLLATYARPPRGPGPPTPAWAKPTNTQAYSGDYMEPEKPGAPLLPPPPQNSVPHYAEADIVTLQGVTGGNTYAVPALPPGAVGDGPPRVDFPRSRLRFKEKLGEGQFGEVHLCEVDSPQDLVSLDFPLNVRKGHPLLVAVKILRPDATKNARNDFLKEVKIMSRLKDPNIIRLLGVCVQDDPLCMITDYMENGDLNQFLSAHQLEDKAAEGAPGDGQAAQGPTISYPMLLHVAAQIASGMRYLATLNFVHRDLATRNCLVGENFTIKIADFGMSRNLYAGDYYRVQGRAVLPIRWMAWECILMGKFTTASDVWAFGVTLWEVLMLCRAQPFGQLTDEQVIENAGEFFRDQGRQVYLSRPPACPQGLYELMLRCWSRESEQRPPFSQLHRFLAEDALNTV

BaF3 [7] = assay: Induction of apoptosis in mouse BA/F3 cells expressing NRAS-G12D mutant assessed as increase in cleaved PARP levels at 5 uM after 24 hrs by Western blot analysis; type: functional, cell-based; outline: as §1
BaF3 [8] = assay: Induction of apoptosis in mouse BA/F3 cells expressing NRAS-G12D mutant assessed as increase in cleaved caspase-3 levels at 1 uM after 24 hrs by Western blot analysis; type: functional, cell-based; outline: as §1
BaF3 [9] = assay: Induction of apoptosis in mouse BA/F3 cells expressing NRAS-G12D mutant assessed as decrease in MCL1 levels at 1 uM after 24 hrs by Western blot analysis; type: functional, cell-based; outline: as §1

Row | SMILES | MSD (BaF3 [1]) | inhibition [2] | inhibition [3] | Activity (BaF3 [4]) | inhibition (Activated CDC42 kinase 1) | inhibition [5] | Activity (OCI-AML-3) | inhibition [6] | Activity (BaF3 [7]) | Activity (BaF3 [8]) | Activity (BaF3 [9])
1 | Cc1ccc(NC(=O)c2cccc(C(F)(F)F)c2)cc1N1Cc2cnc(N)nc2N(C)C1=O | 35 days | 94.4% | 98% | Active | 100% | 99.1% | Dose-dependent effect | 97.8% | Active |  | 
2 | CC(=O)N1CCN(c2ccc(Nc3ncc4c(n3)N(C)C(=O)N(c3cc(NC(=O)c5cccc(C(F)(F)F)c5)ccc3C)C4)cn2)CC1 |  |  |  |  |  |  |  |  |  | Active | Active
